Results: ChEMBL document CHEMBL3813653, “Disulfides with Anti-inflammatory Activity from the Brown Alga Dictyopteris membranacea” (J Nat Prod, 2016)
Active and inactive are the calls of the source. No cut-off for these calls is given here.

Assays:
Staphylococcus aureus [1] = assay: Antibacterial activity against Staphylococcus aureus SA1199B after 18 hrs by serial dilution method; type: functional, organism-based
Summary of the method: (§1)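 Strains grown on nutrient agar for 24 h at 37 °C. Compounds dissolved in DMSO and diluted in Mueller–Hinton broth to a 512 μg/mL starting concentration, then serially diluted in MHB with 10 mg/L Mg2+ and 20 mg/L Ca2+. Final inoculum 5 × 10^5 cfu/mL; 18 h, 37 °C. MIC is the lowest concentration with no growth, confirmed by MTT colour change. DMSO at most 3.125% v/v; triplicate.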

Escherichia coli = assay: Antibacterial activity against Escherichia coli NCTC 10418 after 18 hrs by serial dilution method; type: functional, organism-based; summary of the method: as §1
Staphylococcus aureus [2] = assay: Antibacterial activity against Staphylococcus aureus EMRSA-15 after 18 hrs by serial dilution method; type: functional, organism-based; summary of the method: as §1
RAW264.7 [3] = assay: Antiinflammatory activity in mouse RAW264.7 cells assessed as inhibition of LPS-induced nitric oxide production treated 1 hr before LPS challenge measured after 48 hrs by Griess reaction
RAW264.7 [4] = assay: Cytostatic activity against mouse RAW264.7 cells assessed as cell growth inhibition after 48 hrs by MTT assay; type: cell-based; conditions: raw264.7, 48 h
Summary of the method: (§2)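 RAW 264.7 cells seeded, cultured overnight, and the seeded cell number measured before treatment as control. Cells exposed to various concentrations for 48 h, then MTT at 0.5 mg/mL […]. Cells lysed in 2-propanol with 0.4% HCl; absorbance read at 610 nm. OD normalized to control; one-way ANOVA.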

RAW264.7 [5] = assay: Cytotoxicity against mouse RAW264.7 cells assessed as cell growth inhibition after 48 hrs by MTT assay; type: cell-based; conditions: raw264.7, 48 h; summary of the method: as §2
RAW264.7 [6] = assay: Antiinflammatory activity in mouse RAW264.7 cells assessed as inhibition of LPS-induced nitric oxide production preincubated for 1 hr followed by LPS stimulation for 48 hrs by Griess assay; type: functional, cell-based
Summary of the method: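 Macrophage line RAW 264.7 pretreated 1 h with a range of concentrations (vehicle Carbowax 400, 0.1% v/v final), then given 100 ng/mL LPS for 48 h. Supernatant nitrite read by Griess reaction at 540 nm using a nitrite standard curve. NO normalized to Carbowax-only cells (100%); IC50 is the concentration giving 50% inhibition; four replicates, mean ± SD.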

RAW264.7 [7] = assay: Antiinflammatory activity in mouse RAW264.7 cells assessed as inhibition of LPS-induced nitric oxide production at 10 ug/ml preincubated for 1 hr followed by LPS stimulation for 48 hrs by Griess assay; type: functional, cell-based
Summary of the method: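 RAW 264.7 mouse macrophages in DMEM with 10% heat-inactivated FBS at 37 °C, 5% CO2. Compounds fixed at 10 μg/mL in Carbowax 400 (0.1% v/v final), added 1 h before 100 ng/mL LPS for 48 h. Nitrite in the supernatant measured by Griess reaction (540 nm) against a sodium nitrite standard curve. Controls: 0.1% Carbowax only.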

Compound	Activity (Staphylococcus aureus [1])	Activity (Escherichia coli)	Activity (Staphylococcus aureus [2])	IC50 (RAW264.7 [3]) [µM]	growth inhibition (GI) (RAW264.7 [4])	GI (RAW264.7 [5]) [µM]	IC50 (RAW264.7 [6]) [µM]	inhibition (RAW264.7 [7])
CCCCCCCCC(=O)CCSSCCC(=O)CCCCCCCC	inactive	inactive	inactive					
C=C([C@H]1CC[C@@](C)(O)[C@@H](Br)C1)[C@H]1[C@H](O)[C@@H]2[C@@H](CC[C@@]2(C)O)C1(C)C				2.2				
CCCCCC/C=C/C(=O)CCSSCCC(=O)/C=C/CCCCCC	inactive	inactive	inactive					
CCCCCC/C=C/C(=O)CCSSCCC(=O)CC(CCCCCC)SC (configuration not stated)	inactive	inactive	inactive					
CCCCCCCCC(=O)CCSSCCC(=O)CC(CCCCCC)SC (configuration not stated)	inactive	inactive	inactive		Toxic	> 45	3.8	Active
CCCCCCC1CC(=O)CCSS1 (configuration not stated)	inactive	inactive	inactive		Toxic	> 85	14.2	Active
CCCCCC/C=C/C(=O)CCSSCCC(=O)CCCCCCCC	inactive	inactive	inactive					
